In ChEMBL document CHEMBL4689842, “EUbOPEN Chemogenomics Library wave 1” (2021):

Tested on: Fibroblast
Experiment: Multiplex assay against human fibroblast
Assay type: toxicity, cell-based
Summary of the method: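 Four dyes were applied at seeding to live cells: Hoechst33342, BioTracker Green Microtubule Cytoskeleton Dye, MitoTracker Red and Annexin V Alexa Fluor 680. Imaging after compound addition used a CQ1 microscope at 37°C and 5% CO2. CellPathfinder machine-learning gating then sorted cells into Hoechst high-intensity objects or normal cells, normal cells into healthy, pyknosed or fragmented nuclei, and pyknosed cells into mitotic or apoptotic, with tubulin, mitochondrial-mass and membrane-permeability phenotypes given as per cents of healthy-nucleus cells.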

[1] = 12 h, 1 µM, compound concentration 1 uM, replicate 1
[2] = 12 h, 1 µM, compound concentration 1 uM, replicate 2
[3] = 12 h, 10 µM, compound concentration 10 uM, replicate 1
[4] = 12 h, 10 µM, compound concentration 10 uM, replicate 2
[5] = 24 h, 1 µM, compound concentration 1 uM, replicate 1
[6] = 24 h, 1 µM, compound concentration 1 uM, replicate 2
[7] = 24 h, 10 µM, compound concentration 10 uM, replicate 1
[8] = 24 h, 10 µM, compound concentration 10 uM, replicate 2
[9] = 48 h, 1 µM, compound concentration 1 uM, replicate 1
[10] = 48 h, 1 µM, compound concentration 1 uM, replicate 2
[11] = 48 h, 10 µM, compound concentration 10 uM, replicate 1
[12] = 48 h, 10 µM, compound concentration 10 uM, replicate 2

OC1(c2ccc(Cl)cc2)CCN(Cc2c[nH]c3ccccc23)CC1
Population Apoptotic (%) [1]: 58%
Population Fragmented Nuclei (%) [1]: 26%
Population Healthy Nuclei (%) [1]: 41%
Population Hoechst High Intensity Objects (%) [1]: 11%
Population Membrane Permeable-Phenotype (%) [1]: 22%
Population Mitochondria Different-Phenotype (%) [1]: 6%
Population Mitotic Cells (%) [1]: 41%
Population Normal (%) [1]: 88%
Population Pyknosed Nuclei (%) [1]: 32%
Population Tubulin-Different-Phenotype (%) [1]: 33%
Total Cell Count [1]: 169
Population Apoptotic (%) [2]: 0%
Population Fragmented Nuclei (%) [2]: 13%
Population Healthy Nuclei (%) [2]: 77%
Population Hoechst High Intensity Objects (%) [2]: 10%
Population Membrane Permeable-Phenotype (%) [2]: 3%
Population Mitochondria Different-Phenotype (%) [2]: 13%
Population Mitotic Cells (%) [2]: 100%
Population Normal (%) [2]: 89%
Population Pyknosed Nuclei (%) [2]: 9%
Population Tubulin-Different-Phenotype (%) [2]: 9%
Total Cell Count [2]: 78
Population Apoptotic (%) [3]: 63%
Population Fragmented Nuclei (%) [3]: 37%
Population Healthy Nuclei (%) [3]: 38%
Population Hoechst High Intensity Objects (%) [3]: 30%
Population Membrane Permeable-Phenotype (%) [3]: 13%
Population Mitochondria Different-Phenotype (%) [3]: 34%
Population Mitotic Cells (%) [3]: 36%
Population Normal (%) [3]: 69%
Population Pyknosed Nuclei (%) [3]: 23%
Population Tubulin-Different-Phenotype (%) [3]: 90%
Total Cell Count [3]: 246
Population Apoptotic (%) [4]: 42%
Population Fragmented Nuclei (%) [4]: 13%
Population Hoechst High Intensity Objects (%) [4]: 3%
Population Membrane Permeable-Phenotype (%) [4]: 4%
Population Mitochondria Different-Phenotype (%) [4]: 95%
Population Mitotic Cells (%) [4]: 57%
Population Normal (%) [4]: 96%
Population Pyknosed Nuclei (%) [4]: 47%
Population Tubulin-Different-Phenotype (%) [4]: 60%
Total Cell Count [4]: 74
Population Apoptotic (%) [5]: 52%
Population Fragmented Nuclei (%) [5]: 29%
Population Healthy Nuclei (%) [5]: 47%
Population Hoechst High Intensity Objects (%) [5]: 14%
Population Membrane Permeable-Phenotype (%) [5]: 25%
Population Mitochondria Different-Phenotype (%) [5]: 10%
Population Mitotic Cells (%) [5]: 47%
Population Normal (%) [5]: 85%
Population Pyknosed Nuclei (%) [5]: 22%
Population Tubulin-Different-Phenotype (%) [5]: 42%
Total Cell Count [5]: 174
Population Apoptotic (%) [6]: 20%
Population Fragmented Nuclei (%) [6]: 5%
Population Healthy Nuclei (%) [6]: 88%
Population Hoechst High Intensity Objects (%) [6]: 8%
Population Membrane Permeable-Phenotype (%) [6]: 4%
Population Mitochondria Different-Phenotype (%) [6]: 13%
Population Mitotic Cells (%) [6]: 80%
Population Normal (%) [6]: 91%
Population Pyknosed Nuclei (%) [6]: 6%
Population Tubulin-Different-Phenotype (%) [6]: 8%
Total Cell Count [6]: 77
Population Apoptotic (%) [7]: 64%
Population Fragmented Nuclei (%) [7]: 24%
Population Healthy Nuclei (%) [7]: 50%
Population Hoechst High Intensity Objects (%) [7]: 43%
Population Membrane Permeable-Phenotype (%) [7]: 20%
Population Mitochondria Different-Phenotype (%) [7]: 51%
Population Mitotic Cells (%) [7]: 35%
Population Normal (%) [7]: 56%
Population Pyknosed Nuclei (%) [7]: 24%
Population Tubulin-Different-Phenotype (%) [7]: 75%
Total Cell Count [7]: 224
Population Apoptotic (%) [8]: 66%
Population Fragmented Nuclei (%) [8]: 21%
Population Healthy Nuclei (%) [8]: 27%
Population Hoechst High Intensity Objects (%) [8]: 5%
Population Membrane Permeable-Phenotype (%) [8]: 5%
Population Mitochondria Different-Phenotype (%) [8]: 94%
Population Mitotic Cells (%) [8]: 33%
Population Normal (%) [8]: 94%
Population Pyknosed Nuclei (%) [8]: 51%
Population Tubulin-Different-Phenotype (%) [8]: 52%
Total Cell Count [8]: 85
Population Apoptotic (%) [9]: 82%
Population Fragmented Nuclei (%) [9]: 33%
Population Healthy Nuclei (%) [9]: 26%
Population Hoechst High Intensity Objects (%) [9]: 0%
Population Membrane Permeable-Phenotype (%) [9]: 54%
Population Mitochondria Different-Phenotype (%) [9]: 0%
Population Mitotic Cells (%) [9]: 17%
Population Normal (%) [9]: 100%
Population Pyknosed Nuclei (%) [9]: 40%
Population Tubulin-Different-Phenotype (%) [9]: 90%
Total Cell Count [9]: 42
Population Apoptotic (%) [10]: 50%
Population Fragmented Nuclei (%) [10]: 43%
Population Healthy Nuclei (%) [10]: 54%
Population Hoechst High Intensity Objects (%) [10]: 14%
Population Membrane Permeable-Phenotype (%) [10]: 5%
Population Mitochondria Different-Phenotype (%) [10]: 1%
Population Mitotic Cells (%) [10]: 50%
Population Normal (%) [10]: 85%
Population Pyknosed Nuclei (%) [10]: 1%
Population Tubulin-Different-Phenotype (%) [10]: 46%
Total Cell Count [10]: 119
Population Fragmented Nuclei (%) [11]: 36%
Population Healthy Nuclei (%) [11]: 26%
Population Hoechst High Intensity Objects (%) [11]: 40%
Population Membrane Permeable-Phenotype (%) [11]: 16%
Population Mitochondria Different-Phenotype (%) [11]: 56%
Population Normal (%) [11]: 59%
Population Pyknosed Nuclei (%) [11]: 37%
Population Tubulin-Different-Phenotype (%) [11]: 70%
Total Cell Count [11]: 191
Population Apoptotic (%) [12]: 90%
Population Fragmented Nuclei (%) [12]: 39%
Population Healthy Nuclei (%) [12]: 24%
Population Hoechst High Intensity Objects (%) [12]: 30%
Population Membrane Permeable-Phenotype (%) [12]: 17%
Population Mitochondria Different-Phenotype (%) [12]: 47%
Population Mitotic Cells (%) [12]: 9%
Population Normal (%) [12]: 69%
Population Pyknosed Nuclei (%) [12]: 35%
Population Tubulin-Different-Phenotype (%) [12]: 52%
Total Cell Count [12]: 133
